Shown are actives, neighbours in structure and some others; about 1.1% of the full set was active somewhere.
FXIa inh: factor XIa (human) inhibition. inhibition, % at 5 µM. P03951. 220,000 compounds, 0.14% hits. AID 798. purified FXIa, Boc-Glu-Ala-Arg-AMC fluorogenic substrate;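 active means inhibition of at least 40%; inactive means inhibition below 40%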;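 further: fluorescence of freed AMC excited at 355 nm; 0% = enzyme without compound and 100% = no enzyme blank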
FXIIa inh 1536: blocks human coagulation factor XIIa protease activity; P00748; purified FXIIa, Boc-QGR-AMC fluorogenic substrate, 2 h; inhibition, % at 5 µM; 220,000 compounds, 0.3% hits; AID 800; in the data active means inhibition above about 40%;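 further: 0% = enzyme with no compound and 100% = blank without enzyme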
KLK5 inh: blocks human kallikrein 5 protease activity; Q9Y337; 210,000 compounds, 0.59% hits; inhibition, % at 5 µM; recombinant hK5, fluorogenic AMC substrate cleavage;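 active means inhibition of 40% or more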;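 further: 0% = enzyme controls without compound and 100% = no-enzyme blanks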
Target sequence (Q9Y337 67-293 limits assumed): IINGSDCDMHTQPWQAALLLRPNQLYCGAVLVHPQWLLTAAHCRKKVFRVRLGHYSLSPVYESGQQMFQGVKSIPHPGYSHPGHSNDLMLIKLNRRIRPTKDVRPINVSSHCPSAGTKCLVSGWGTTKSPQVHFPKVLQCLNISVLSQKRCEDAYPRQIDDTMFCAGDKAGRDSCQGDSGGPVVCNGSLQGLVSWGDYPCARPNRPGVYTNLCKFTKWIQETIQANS
Thrombin inh: thrombin (human) inhibition | alpha-thrombin, Boc-VPR-AMC fluorogenic substrate cleavage | inhibition, % at 5 µM | 220,000 compounds, 0.26% hits;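 active means inhibition at or above 40%; inactive means inhibition below 40%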;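 further: 0% = enzyme with no compound and 100% = wells without enzyme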
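Assay system: human alpha-thrombin enzyme. Reagent: Boc-VPR-AMC substrate, 15 µM final. Compound dosing: one concentration per compound, 5 µM, with 0.2% DMSO. Incubation: room-temperature reaction. Technique: AMC fluorescence, 355/460 nm. Measure: % inhibition relative to enzyme controls and enzyme-free blanks.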
Furin inh: human furin inhibition; 220,000 compounds, 0.061% hits; inhibition, % at 20 µM or 30 µM; purified furin, fluorogenic substrate cleavage; P09958; in the data active means inhibition above about 25%
* marks the source's active call; other numbers are inactive results; . = no result shown.

SMILES	FXIa inh	FXIIa inh 1536	KLK5 inh	Thrombin inh	Furin inh
COc1ccc(CC(=O)Nc2cc(C)ccn2)cc1	10	-1	82*	30	-16
CCC(=O)c1ccc(OCCn2cnc3ccccc32)cc1	-3	0	-19	3	-24
Cc1cc(N/C=C(\C#N)S(=O)(=O)c2ccccc2Cl)nc(C)n1	-7	9	-7	0	-14
O=C(COc1c(CO)cc(Br)cc1CO)NC1CCCc2ccccc21 (stereo not given)	2	6	0	-9	-16
CCOC(=O)c1c(C)[nH]c(C)c1C(=O)COC(=O)c1nc2nccc(C)n2n1	-4	4	1	-11	-21
O=[N+]([O-])c1c(N2CCN(CCO)CC2)nc2ccccn12	6	7	-6	-2	-7
COc1ccc(N=C2S/C(=C\c3cc(C)n(C)c3C)C(=O)N2C)cc1	8	0	41*	12	-4
Nc1ccc(S(=O)(=O)N2CCCC2)cc1	6	15	-5	-2	-39
Cc1ccc(OCc2nnc(SCC(=O)O)n2N)cc1	30	45*	-23	3	-8
Cc1ccc(/C=C2\SC(=S)N(CCC(=O)NNS(=O)(=O)c3ccccc3)C2=O)cc1	4	15	9	6	-23
Cc1cc(Nc2ccc3c(c2)OCCO3)c2cccc(C)c2n1	-6	5	-15	-7	-6
CCOC(=O)N1CCN(C(=O)CSc2nnc(CNC(=O)c3c(F)cccc3Cl)o2)CC1	-1	22	42*	13	-25
CS(=O)(=O)N(Cc1ccccc1)c1ccc(C(=O)NC2CCCCC2O)cc1 (stereo not given)	-5	106*	14	18	-18
COC(=O)C(C)Oc1ccc(Oc2nc(Cl)ccc2Cl)cc1 (stereo not given)	-4	4	-1	-13	-11
O=C(Oc1ccc2c3c(c(=O)oc2c1)CCC3)c1ccco1	33	71*	-10	24	-63
CCOC(=O)CSC1=NC(=O)/C(=C\c2ccc(OC(C)=O)cc2)S1	13	17	53*	20	-7
O=C(O)Cn1c(SCc2ccccc2)nc2ccccc21	4	12	-5	2	-18
O=C(CCSCc1cccc(Cl)c1)NCCc1ccccc1	-1	11	-3	0	-16
COC(=O)c1cc2occc2n1CC(=O)Nc1cc(OC)cc(OC)c1	2	27	62*	18	-12
CCOC(=O)N1CCN(C(=O)c2oc3ccc(S(=O)(=O)N4CCOCC4)cc3c2C)CC1	-8	3	-9	40*	-17
Cc1ccc(NC(=O)CCn2cccc2)cc1Cl	1	-3	9	-2	-17
O=C1NC(=Nc2ccccc2)S/C1=C/c1cccs1	33	45*	26	6	-5
CC(=O)c1ccc(NC(=S)NC(C)CCc2ccccc2)cc1 (stereo not given)	0	10	10	-3	-31
O=C(NC(=S)NCCCN1CCOCC1)c1cccc2ccccc12	0	11	4	-3	-22
Fc1ccc(N2CCN(c3nnnn3-c3ccccc3)CC2)cc1	4	11	1	-2	-30
SMILES	FXIa inh	FXIIa inh 1536	KLK5 inh	Thrombin inh	Furin inh
COc1ccc(OC)c(C2CC(c3c(-c4ccccc4)c4cc(Cl)ccc4[nH]c3=O)=NN2S(C)(=O)=O)c1 (stereo not given)	0	8	42*	3	1
Cc1cc(Cl)ccc1OCCCC(=O)NN	-8	4	-4	-28	-23
N#Cc1c(-c2cccs2)nc(SCC(=O)c2cccs2)[nH]c1=O	19	30	71*	26	-8
Cc1nc2cc(NCc3ccccc3O)ccc2n1Cc1ccccc1	-2	3	0	-8	-13
Cc1ccc2nc(SCC(=O)Nc3cccc(S(N)(=O)=O)c3)[nH]c2c1	2	9	93*	1	-18
CC1CCC(NC(=O)C2c3ccccc3C(=O)N2Cc2cccs2)CC1 (stereo not given)	4	18	44*	17	-11
COc1ccc(C(=O)n2nc(-c3ccccc3)nc2N)cc1OC	13	10	41*	26	-13
NC(=O)Cn1nnc(-c2ccc(NC(=O)c3ccc(F)cc3)cc2)n1	-4	.	0	-11	-28
CC1(C)CC(=O)c2cnc(NC(=O)Cc3ccc(Cl)cc3)nc2C1	1	2	86*	36	-22
Cc1ccc(CCNC(=O)C2CCC(=O)N2C2CCCC2)cc1 (stereo not given)	-13	10	-3	-6	-9
CC1CN(S(=O)(=O)c2cccc3nsnc23)CC(C)O1 (stereo not given)	-4	6	-10	-2	-4
COc1ccc(C(=O)NCC(=O)N/N=C/c2cccc(OC(=O)c3ccco3)c2)cc1OC	5	20	.	10	-30
CCc1cc(C(c2ccccn2)N2CCN(C)CC2)c(NC(=O)c2ccccc2)s1 (stereo not given)	27	23	10	-4	25*
COC(=O)c1cccc(N2CCCC2=O)c1	32	25	45*	16	-6
CC(C)c1ccc(C2NC(=S)NC3=C2C(=O)CC(C)(C)C3)cc1 (stereo not given)	6	8	-8	-5	-8
CC1Cc2ccccc2N1S(=O)(=O)c1cccc2nsnc12 (stereo not given)	19	43*	21	2	-14
O=C1N=C(c2ccccc2)S/C1=C\c1cccs1	35	36	2	61*	-7
COC(=O)Cc1ccc(NC(=S)NCc2ccc(F)cc2)cc1	0	-1	9	-11	-8
Cc1ccc(S(=O)(=O)NC(C(=O)N2CCOCCOCCOCC2)c2ccccc2)cc1 (stereo not given)	-2	5	0	-3	-30
O=C(C1CCCCC1)N1CCC(c2nc3ccccc3[nH]2)CC1	-1	13	71*	18	-21
CCOCCCNS(=O)(=O)c1ccc(NC(=O)c2ccc(OC)c([N+](=O)[O-])c2)cc1	42*	19	37	12	-13
O=C(CCN1C(=O)C2C3C=CC(C3)C2C1=O)NC1CCCc2ccccc21 (stereo not given)	13	23	53*	14	-16
C=C(C)COc1ccc(-c2[nH]ncc2Oc2cccc(OC)c2)c(O)c1	2	29	63*	20	-13
COc1ccc(NC(=O)Cc2ccccc2F)cn1	23	13	15	50*	-8
Cc1ccnc(NC(=O)c2ccc([N+](=O)[O-])o2)c1	12	10	20	101*	-14
SMILES	FXIa inh	FXIIa inh 1536	KLK5 inh	Thrombin inh	Furin inh
N#CC1=C(N)NC(SCc2ccccc2)=C(C#N)C12CCCC2	10	19	45*	25	6
CCOc1ccc(N(CC(=O)Nc2ccc(OC)cc2)S(=O)(=O)c2c(C)noc2C)cc1	2	9	0	-4	-18
CCOc1ccc(NC(=O)CCN2CCN(S(=O)(=O)c3ccc(Cl)cc3)CC2)cc1	-3	21	55*	28	-25
CC(=O)Cc1nsc(NC(=O)c2cccc(F)c2)n1	25	21	52*	0	-20
CCCCCc1ccc(OCCCC[n+]2ccccc2)c(CCCCC)c1	-6	1	-4	-2	-20
Cc1cccc(-n2c(O)c(C=Nc3ccc(O)cc3)c3ccccc3c2=O)n1	0	7	-5	1	-8
CC(C)(C)c1[nH]c2ccccc2c1/C=N/O	0	8	32	-2	-15

Compound activity from PubChem BioAssay.
